From ChEMBL document CHEMBL3046679, “Design, synthesis, and biological activities of arylmethylamine substituted chlorotriazine and methylthiotriazine compounds” (J Agric Food Chem, 2011)
Activity calls are given as the source filed them. No cut-off for these calls is given here.

Columns and labels:
Echinochloa crus-galli [1] = assay: Herbicidal activity against Echinochloa crus-galli (barnyard grass) at 1.5 kg/ha postemergence treatment measured after 10 days by glasshouse test; format: functional; conditions: post-emergence, 240 h
How it was run: (§1)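 Glasshouse pre/postemergence test, each treatment in triplicate. Above-ground fresh weight measured 10 days after treatment. Result expressed as percent inhibition versus control, from 0 (no control) to 100 (complete control); glyphosate used as positive control.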

Brassica napus [2] = assay: Herbicidal activity against Brassica napus (oilseed rape) at 1.5 kg/ha postemergence treatment measured after 10 days by glasshouse test; format: functional; conditions: post-emergence, 240 h; how it was run: as §1
Alternaria solani = assay: Fungicidal activity against Alternaria solani assessed as inhibition of mycelia growth at 2 ppm; format: functional, organism-based
How it was run: (§2)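 Mycelial growth test in 96-well plates: compound incorporated into artificial growth medium at 2 ppm, two replicates per rate. Each well scored 99 for complete, 55 for partial or 0 for no inhibition. Values are the mean across replicates; azoxystrobin and prochloraz used as positive controls.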

Stellaria media [3] = assay: Herbicidal activity against Stellaria media assessed as growth inhibition at 1 kg/ha preemergence treatment by glasshouse test; format: functional; conditions: pre-emergence, read-out: GI
How it was run: (§3)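 Glasshouse screen with pre- or postemergence application at 1.0 kg/ha. Result given as percent inhibition of plant growth; norflurazon and glyphosate used as controls.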

Lolium perenne [4] = assay: Herbicidal activity against Lolium perenne (perennial ryegrass) assessed as growth inhibition at 1 kg/ha preemergence treatment by glasshouse test; format: functional; conditions: pre-emergence, read-out: GI; how it was run: as §3
Poa annua = assay: Herbicidal activity against Poa annua assessed as growth inhibition at 32 ppm by 96-well plate test; format: functional; conditions: read-out: GI
How it was run: (§4)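 96-well plate herbicide screen: Arabidopsis thaliana at 10 ppm and Poa annua at 32 ppm, two replicates. Plates incubated seven days in a controlled-environment cabinet. Each replicate scored 0 (no visible effect) or 99 (herbicidal effect); values are the mean of the two. Atrazine used as reference.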

Stellaria media [5] = assay: Herbicidal activity against Stellaria media assessed as growth inhibition at 1 kg/ha postemergence treatment by glasshouse test; format: functional; conditions: post-emergence, read-out: GI; how it was run: as §3
Zymoseptoria tritici = assay: Fungicidal activity against Zymoseptoria tritici assessed as inhibition of mycelia growth at 100 ppm; format: functional, organism-based
Botrytis cinerea = assay: Fungicidal activity against Botryotinia fuckeliana assessed as inhibition of mycelia growth at 2 ppm; format: functional, organism-based; how it was run: as §2
Brassica napus [6] = assay: Herbicidal activity against Brassica napus (oilseed rape) at 1.5 kg/ha preemergence treatment measured after 10 days by glasshouse test; format: functional; conditions: pre-emergence, 240 h; how it was run: as §1
Echinochloa crus-galli [7] = assay: Herbicidal activity against Echinochloa crus-galli (barnyard grass) at 1.5 kg/ha preemergence treatment measured after 10 days by glasshouse test; format: functional; conditions: pre-emergence, 240 h; how it was run: as §1
Arabidopsis thaliana = assay: Herbicidal activity against Arabidopsis thaliana assessed as growth inhibition at 10 ppm by 96-well plate test; format: functional; conditions: read-out: GI; how it was run: as §4
Heliothis virescens = assay: Insecticidal activity against Lepidoptera Heliothis virescens (tobacco budworm) assessed as mortality at 1000 ppm by leaf-disk assay; format: functional, organism-based
How it was run: (§5)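 Leaf-disk assay at 1000 ppm, three replicates. Plates kept 5–9 days in controlled-environment cabinets. Mortality judged against untreated wells: 99 for significant mortality, 0 otherwise. Values are the mean of three; thiamethoxam and indoxacarb used as positive controls.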

Pythium dissimile = assay: Fungicidal activity against Pythium dissimile assessed as inhibition of mycelia growth at 2 ppm; format: functional, organism-based; how it was run: as §2
Phytophthora infestans = assay: Fungicidal activity against Phytophthora infestans assessed as inhibition of mycelia growth at 200 ppm; format: functional, organism-based
Amaranthus retroflexus [8] = assay: Herbicidal activity against Amaranthus retroflexus assessed as growth inhibition at 1 kg/ha postemergence treatment by glasshouse test; format: functional; conditions: post-emergence, read-out: GI; how it was run: as §3
Fusarium graminearum = assay: Fungicidal activity against Fusarium graminearum assessed as inhibition of mycelia growth at 2 ppm; format: functional, organism-based; how it was run: as §2
Amaranthus retroflexus [9] = assay: Herbicidal activity against Amaranthus retroflexus assessed as growth inhibition at 1 kg/ha preemergence treatment by glasshouse test; format: functional; conditions: pre-emergence, read-out: GI; how it was run: as §3
Lolium perenne [10] = assay: Herbicidal activity against Lolium perenne (perennial ryegrass) assessed as growth inhibition at 1 kg/ha postemergence treatment by glasshouse test; format: functional; conditions: post-emergence, read-out: GI; how it was run: as §3
Digitaria sanguinalis [11] = assay: Herbicidal activity against Digitaria sanguinalis (hairy crabgrass) assessed as growth inhibition at 1 kg/ha postemergence treatment by glasshouse test; format: functional; conditions: post-emergence, read-out: GI; how it was run: as §3
Digitaria sanguinalis [12] = assay: Herbicidal activity against Digitaria sanguinalis (hairy crabgrass) assessed as growth inhibition at 1 kg/ha preemergence treatment by glasshouse test; format: functional; conditions: pre-emergence, read-out: GI; how it was run: as §3
Aphididae = assay: Insecticidal activity against Aphididae (aphids) assessed as mortality at 1000 ppm by leaf-disk assay; format: functional, organism-based; how it was run: as §5

| Structure (SMILES) | inhibition at 1500 g/ha (Echinochloa crus-galli [1]) [%] | inhibition at 1500 g/ha (Brassica napus [2]) [%] | inhibition (Alternaria solani) | inhibition of growth at 1000 g/ha (Stellaria media [3]) [%] | inhibition of growth at 1000 g/ha (Lolium perenne [4]) [%] | inhibition of growth at 32 ppm (Poa annua) [%] | inhibition of growth at 1000 g/ha (Stellaria media [5]) [%] | inhibition (Zymoseptoria tritici) | inhibition at 1500 g/ha (Brassica napus [6]) [%] | inhibition at 1500 g/ha (Echinochloa crus-galli [7]) [%] | inhibition of growth at 10 ppm (Arabidopsis thaliana) [%] | mortality (Heliothis virescens) | inhibition (Pythium dissimile) | inhibition (Phytophthora infestans) | inhibition of growth at 1000 g/ha (Amaranthus retroflexus [8]) [%] | inhibition (Fusarium graminearum) | inhibition of growth at 1000 g/ha (Amaranthus retroflexus [9]) [%] | inhibition of growth at 1000 g/ha (Lolium perenne [10]) [%] | inhibition of growth at 1000 g/ha (Digitaria sanguinalis [11]) [%] | inhibition of growth at 1000 g/ha (Digitaria sanguinalis [12]) [%] | other results |
| --- | --- | --- | --- | --- | --- | --- | --- | --- | --- | --- | --- | --- | --- | --- | --- | --- | --- | --- | --- | --- | --- |
| CSc1nc(NCc2ccc(Cl)nc2)nc(NC(C)C)n1 | 88.6 | 100 | inactive | 90 | 10 | 0 | 100 | inactive | 100 | 88.6 | 99 | inactive | inactive | inactive | 70 | inactive | 100 | 50 | 90 | 0 | inhibition (Botrytis cinerea): Active |
| O=C(O)CNCP(=O)(O)O [GLYPHOSATE] |  |  |  | 0 | 0 |  | 80 |  |  |  |  |  |  |  | 90 |  | 90 | 80 | 90 | 0 |  |
| CCNc1nc(NC(C)C)nc(SC)n1 [AMETRYNE] | 100 | 100 | inactive | 90 | 90 | 0 | 100 | inactive | 100 | 100 | 99 | inactive | inactive | inactive | 100 | inactive | 100 | 100 | 100 | 90 | mortality (Aphididae): inactive |
| CNc1cnn(-c2cccc(C(F)(F)F)c2)c(=O)c1Cl [NORFLURAZONE] |  |  |  |  |  | 99 |  |  |  |  | 99 |  |  |  |  |  |  |  |  |  |  |
| CC(C)Nc1nc(Cl)nc(NCc2cc(-c3ccccc3)no2)n1 | 17.7 | 42.4 | inactive |  |  |  |  |  | 20.1 | 4.3 |  | Active | inactive | inactive |  | inactive |  |  |  |  | mortality (Aphididae): inactive |
